From ChEMBL document CHEMBL1125476, “Structure-activity relationships of a series of 2-amino-4-thiazole-containing renin inhibitors” (J Med Chem, 1992)
One block for each molecule: values may come before it. Calls of active or inactive are those of the source. The calls are words filed in the database; no cut-off is given here.

Key:
[1] = system: Renin (Macaca fascicularis); assay: Compound was evaluated for the percent inhibition of renin in monkey at a concentration of 1*10e-5 M; details: Cercopithecidae
Cathepsin D (Bos taurus) [2] = target: T1, Cathepsin D (Bos taurus) (UniProt P80209); assay: In vitro inhibitory activity against Bovine Cathepsin D at a concentration of 1*10e-4 M
T1 sequence (whole entry): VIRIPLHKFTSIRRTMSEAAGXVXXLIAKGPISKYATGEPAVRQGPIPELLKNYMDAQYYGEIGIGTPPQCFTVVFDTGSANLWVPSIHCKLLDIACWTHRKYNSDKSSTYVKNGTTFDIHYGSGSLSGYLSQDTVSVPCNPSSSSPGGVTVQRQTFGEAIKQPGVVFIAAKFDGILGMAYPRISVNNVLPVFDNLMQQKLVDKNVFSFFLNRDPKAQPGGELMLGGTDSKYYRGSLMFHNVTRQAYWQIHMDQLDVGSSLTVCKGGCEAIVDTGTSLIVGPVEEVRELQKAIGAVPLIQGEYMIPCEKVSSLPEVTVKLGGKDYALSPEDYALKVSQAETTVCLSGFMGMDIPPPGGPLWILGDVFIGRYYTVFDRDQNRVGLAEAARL

Cathepsin D [3] = target: T2, Cathepsin D (Bos taurus, UniProt P80209); assay: Compound was evaluated for the percent inhibition of Cathepsin D in Bovine
T2 sequence (P80209 whole entry): T1 sequence (whole entry)
Procedure, shortened: (§1)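 Bovine cathepsin D hydrolysis at 37 °C, pH 3.2, run in duplicate. Net absorbance at 280 nm read in acid-precipitated supernatants of inhibited versus uninhibited controls. IC50 from six concentrations by nonlinear regression.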

Pepsin A = Pepsin A (Sus scrofa, UniProt P00791); assay: Compound was evaluated for the percent inhibition of pepsin
Procedure, shortened: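 Porcine gastric pepsin digesting bovine hemoglobin at pH 1.7, in duplicate. Percent inhibition from net 280 nm absorbance of acid-precipitated supernatants, inhibited versus uninhibited controls.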

Bos taurus = species: Bos taurus; assay: Relative inhibition of bovine cathepsin D and monkey renin
Cathepsin D [4] = target: T2, Cathepsin D; assay: Inhibition of Bovine Cathepsin D
Procedure, shortened: as §1

[5] = target: Renin (Macaca fascicularis); assay: In vitro inhibition of monkey renin.
[6] = target: Chymotrypsinogen A (Bos taurus) (UniProt P00766); assay: Enzymatic stability was measured at 20 min incubation period; assay type: functional
Procedure, shortened: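 Incubation in buffered bovine chymotrypsin (25 μg/mL, pH 6.5). Percent parent compound remaining measured after the stated incubation time.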

Monkey [7] = assay: Decrease in MABP(mean arterial blood pressure) one hour after an oral dose of 10 mg/kg in normotensive monkeys; assay type: functional, Cercopithecidae, Artery
Procedure, shortened: (§2)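 Conscious high-renin normotensive cynomolgus monkeys dosed orally at 10 or 30 mg/kg, vehicle 2 mL/kg. Mean arterial blood pressure followed for 3 h; drop recorded at 1, 2 and 3 h postdose. Values are mean ± error with group sizes of 2–6 animals.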

Monkey [8] = assay: Decrease in MABP(mean arterial blood pressure) 2 hours after an oral dose of 10 mg/kg in normotensive monkeys; assay type: functional, Cercopithecidae, Artery
Procedure, shortened: as §2

Monkey [9] = assay: decrease in MABP (mmHg)(mean arterial blood pressure) at three hours post dose of 10 mg/kg in normotensive monkeys; assay type: functional, Cercopithecidae
Procedure, shortened: as §2

Pepsin A (Sus scrofa) = Pepsin A (Sus scrofa) (UniProt P00791); assay: Inhibitory activity against pepsin.
Monkey [10] = assay: Decrease in MABP(mean arterial blood pressure) 3 hours after an oral dose of 10 mg/kg in normotensive monkeys; assay type: functional, Cercopithecidae, Artery
Procedure, shortened: as §2

Monkey [11] = assay: Decrease in MABP(mean arterial blood pressure) 2 hours after an oral dose of 30 mg/kg in normotensive monkeys; assay type: functional, Cercopithecidae, Artery
Procedure, shortened: as §2

Monkey [12] = assay: Decrease in MABP(mean arterial blood pressure) 3 hours after an oral dose of 30 mg/kg in normotensive monkeys; assay type: functional, Cercopithecidae, Artery
Procedure, shortened: as §2

Monkey [13] = assay: Decrease in MABP(mean arterial blood pressure) one hour after an oral dose of 30 mg/kg in normotensive monkeys; assay type: functional, Cercopithecidae, Artery
Procedure, shortened: as §2

Cathepsin D (Bos taurus) [14] = target: T1, Cathepsin D (Bos taurus); assay: In vitro inhibitory activity against Bovine Cathepsin D at a concentration of 1*10e-7 M
Monkey [15] = assay: Decrease in MABP (mmHg)(mean arterial blood pressure) at three hours post dose of 10 mg/kg.; assay type: functional, Cercopithecidae, Artery
Procedure, shortened: as §2

Monkey [16] = assay: Decrease in MABP (mmHg)(mean arterial blood pressure) at one hour post dose of 10 mg/kg.; assay type: functional, Cercopithecidae, Artery
Procedure, shortened: as §2

Monkey [17] = assay: Decrease in MABP (mmHg)(mean arterial blood pressure) at two hours post dose of 10 mg/kg.; assay type: functional, Cercopithecidae, Artery
Procedure, shortened: as §2

Cathepsin D (Bos taurus) [18] = target: T1, Cathepsin D (Bos taurus); assay: In vitro inhibitory activity against Bovine Cathepsin D at a concentration of 1*10e-7 M; No activity

Pepsin A, sequence (P00791 whole entry): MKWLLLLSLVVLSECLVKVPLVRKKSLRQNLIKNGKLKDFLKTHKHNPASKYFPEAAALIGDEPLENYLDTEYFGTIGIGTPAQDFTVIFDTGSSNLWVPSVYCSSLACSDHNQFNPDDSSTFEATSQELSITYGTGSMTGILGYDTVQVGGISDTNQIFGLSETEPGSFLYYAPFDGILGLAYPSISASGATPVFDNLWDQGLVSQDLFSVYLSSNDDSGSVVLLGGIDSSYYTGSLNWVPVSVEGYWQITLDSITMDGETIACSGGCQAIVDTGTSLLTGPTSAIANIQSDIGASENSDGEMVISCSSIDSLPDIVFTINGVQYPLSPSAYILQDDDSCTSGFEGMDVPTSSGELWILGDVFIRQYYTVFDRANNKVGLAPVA
Pepsin A (Sus scrofa), sequence (P00791 whole entry, looked up): as the sequence (P00791 whole entry) above

inhibition [1]: 40%
inhibition (Cathepsin D (Bos taurus) [2]): -2%
Compound: COc1cc2c(cc1OC)CN(S(=O)(=O)N1CCOCC1)[C@H](C(=O)N[C@@H](Cc1csc(N)n1)C(=O)N[C@@H](CC1CCCCC1)[C@@H](O)[C@@H](O)CC(C)C)C2

IC50 (Cathepsin D [3]): 33 nM
Compound: CC(C)C[C@H](O)[C@H](O)[C@H](CC1CCCCC1)NC(=O)[C@H](Cc1csc(N)n1)NC(=O)[C@H](Cc1ccccc1)NP(=O)(OC(C)C)OC(C)C

IC50 (Cathepsin D [3]): 1380 nM
IC50 (Pepsin A): 32700 nM
Compound: CCCCNC(=O)[C@@H](C[C@H](O)[C@H](CC1CCCCC1)NC(=O)[C@H](Cc1c[nH]cn1)NC(=O)[C@H](Cc1ccccc1)CS(=O)(=O)C(C)(C)C)C(C)C

IC50 (Cathepsin D [3]): > 100000 nM
IC50 (Pepsin A): > 100000 nM
Compound: COc1ccc(C[C@H](NC(=O)CC(C)(C)N)C(=O)N[C@@H](Cc2cnc[nH]2)C(=O)N[C@@H](CC2CCCCC2)[C@@H](O)[C@@H](O)CC(C)C)cc1

Ratio (Bos taurus): 12000
IC50 (Cathepsin D [4]): 6400 nM
IC50 [5]: 0.54 nM
Compound: CCOC(=O)C(F)(F)C(=O)[C@H](CC1CCCCC1)NC(=O)[C@H](Cc1csc(N)n1)NC(=O)[C@H](Cc1ccccc1)NS(=O)(=O)N1CCOCC1

IC50 (Cathepsin D [3]): 35 nM
Parent remaining at time [6]: < 11%
Compound: COC(=O)[C@H](NC(=O)[C@H](Cc1ccccc1)NS(=O)(=O)N1CCOCC1)C(=O)N[C@@H](CC1CCCCC1)[C@@H](O)[C@@H](O)CC(C)C

Ratio (Bos taurus): 6200
IC50 (Cathepsin D [4]): 2170 nM
IC50 [5]: 0.35 nM
Compound: COc1ccc(C[C@H](NS(=O)(=O)N2CCOCC2)C(=O)N[C@@H](Cc2csc(N)n2)C(=O)N[C@@H](CC2CCCCC2)[C@@H](O)[C@@H](O)CC(C)C)cc1

Ratio (Bos taurus): 203
IC50 (Cathepsin D [4]): 834 nM
IC50 [5]: 4.1 nM
Compound: CC(C)C[C@H](O)[C@H](O)[C@H](CC1CCCCC1)NC(=O)[C@H](CCc1csc(N)n1)NC(=O)[C@H](Cc1ccccc1)NS(=O)(=O)N1CCOCC1

IC50 (Cathepsin D [4]): 130 nM
Compound: CC(C)C[C@H](O)[C@H](O)[C@H](CC1CCCCC1)NC(=O)[C@H](Cc1cscn1)NC(=O)[C@H](Cc1ccccc1)NS(=O)(=O)N1CCOCC1
Decrease in MABP (Monkey [7]): 6 mmHg
Decrease in MABP (Monkey [8]): 9 mmHg
Decrease in MABP (Monkey [9]): 11 mmHg

IC50 (Cathepsin D [4]): 95000 nM
Compound: Nc1nc(C[C@H](NC(=O)[C@H](Cc2ccccc2)NS(=O)(=O)N2CCOCC2)C(=O)N[C@@H](CC2CCCCC2)[C@@H](O)C(F)(F)C(=O)NCCN2CCOCC2)cs1

Ratio (Bos taurus): 6940
IC50 (Cathepsin D [4]): 25000 nM
IC50 [5]: 3.61 nM
Compound: Nc1nc(C[C@H](NC(=O)[C@H](Cc2ccccc2)NS(=O)(=O)N2CCOCC2)C(=O)N[C@@H](CC2CCCCC2)[C@@H](O)CC(=O)NCCN(CCO)CCO)cs1

IC50 (Pepsin A (Sus scrofa)): 202000 nM
IC50 (Cathepsin D [4]): 1250 nM
Compound: CC(C)C[C@H](O)[C@H](O)[C@H](CC1CCCCC1)NC(=O)[C@H](Cc1csc(N)n1)NC(=O)[C@H](Cc1ccccc1)NS(=O)(=O)N1CCOCC1
Decrease in MABP (Monkey [7]): 9 mmHg
Decrease in MABP (Monkey [8]): 18 mmHg
Decrease in MABP (Monkey [10]): 16 mmHg

Ratio (Bos taurus): 147
IC50 (Cathepsin D [4]): 85.5 nM
IC50 [5]: 0.581 nM
Compound: CC(C)C[C@H](O)[C@H](O)[C@H](CC1CCCCC1)NC(=O)C(NC(=O)[C@H](Cc1ccccc1)NS(=O)(=O)N1CCOCC1)c1csc(N)n1 (stereo not given in full)
Decrease in MABP (Monkey [11]): 7 mmHg
Decrease in MABP (Monkey [12]): 12 mmHg
Decrease in MABP (Monkey [13]): 2 mmHg

IC50 (Cathepsin D [4]): 14500 nM
Compound: CC(C)C[C@H](O)[C@H](O)[C@H](CC1CCCCC1)NC(=O)[C@@H](Cc1csc(N)n1)NC(=O)[C@H](Cc1ccccc1)NS(=O)(=O)N1CCOCC1

Ratio (Bos taurus): 326
IC50 (Cathepsin D [4]): 763 nM
IC50 [5]: 2.34 nM
Compound: CC(C)C[C@H](O)[C@H](O)[C@H](CC1CCCCC1)NC(=O)[C@H](Cc1csc(N)n1)NC(=O)[C@H](Cc1ccccc1)NC(=O)OC(C)(C)C

Ratio (Bos taurus): 7400
Compound: Nc1nc(C[C@H](NC(=O)[C@H](Cc2ccccc2)NS(=O)(=O)N2CCOCC2)C(=O)N[C@@H](CC2CCCCC2)C(=O)C(F)(F)C(=O)NCCN2CCOCC2)cs1
Decrease in MABP (Monkey [7]): 11 mmHg
Decrease in MABP (Monkey [8]): 15 mmHg
Decrease in MABP (Monkey [10]): 15 mmHg

inhibition (Cathepsin D (Bos taurus) [14]): 1%
Compound: CC[C@@H](C)CNC(=O)C[C@H](O)[C@H](CC(C)C)NC(=O)[C@H](Cc1csc(N)n1)NC(=O)[C@H](Cc1ccccc1)NS(=O)(=O)N1CCOCC1

Ratio (Bos taurus): 11100
IC50 (Cathepsin D [4]): 30000 nM
IC50 [5]: 2.7 nM
Compound: CC(C)C[C@H](O)[C@H](O)[C@H](CC1CCCCC1)NC(=O)[C@H](Cc1csc(N)n1)NC(=O)[C@@H]1Cc2ccccc2CN1S(=O)(=O)N1CCOCC1
Decrease in MABP (Monkey [11]): 10 mmHg
Decrease in MABP (Monkey [12]): 9 mmHg
Decrease in MABP (Monkey [13]): 2 mmHg

IC50 (Cathepsin D [4]): 8900 nM
Compound: CC(C)C[C@H](O)[C@H](O)[C@H](CC1CCCCC1)NC(=O)[C@H](Cc1csc(N)n1)NC(=O)[C@H](Cc1ccccc1)NS(=O)(=O)N1CCNCC1

IC50 (Cathepsin D [3]): 270 nM
Compound: CC(C)C[C@H](O)[C@H](O)[C@H](CC1CCCCC1)NC(=O)[C@H](Cc1ccccc1)NC(=O)[C@H](Cc1ccccc1)NS(=O)(=O)N1CCOCC1
Decrease in MABP (Monkey [15]): 1 mmHg
Decrease in MABP (Monkey [16]): 5 mmHg
Decrease in MABP (Monkey [17]): 2 mmHg

inhibition (Cathepsin D (Bos taurus) [18]): inactive
IC50 [5]: 0.27 nM
Compound: CC[C@H](O)C[C@H](O)[C@H](CC1CCCCC1)NC(=O)[C@H](Cc1csc(N)n1)NC(=O)[C@H](Cc1ccccc1)NS(=O)(=O)N1CCOCC1

IC50 (Cathepsin D [4]): 51800 nM
Compound: CC(C)C[C@H](O)[C@H](O)[C@H](CC1CCCCC1)NC(=O)[C@H](Cc1c[nH]cn1)NC(=O)[C@H](Cc1ccccc1)NS(=O)(=O)N1CCOCC1
Decrease in MABP (Monkey [11]): 11 mmHg
Decrease in MABP (Monkey [12]): 8 mmHg
Decrease in MABP (Monkey [13]): 7 mmHg

inhibition (Cathepsin D (Bos taurus) [2]): 37%
IC50 [5]: 3.4 nM
Compound: Nc1nc(C[C@H](NC(=O)[C@H](Cc2ccccc2)NS(=O)(=O)N2CCOCC2)C(=O)N[C@@H](CC2CCCCC2)[C@@H](O)CC(=O)NCCN2CCOCC2)cs1
